Published values from different studies.
Compare with care: the assays were run in different laboratories.
Target: Tyrosine-protein kinase Blk (BLK, Homo sapiens, UniProt P51451)

SMILES	assay	setting	measurement	value
C#Cc1n[nH]c2c(-c3cn([C@@H](C)c4ccccc4)c(=O)[nH]c3=O)cc(F)cc12	enzyme activity, inhibitor	0.1 µM	inhibition	-5.4%
Nc1ncc(-c2nc(N3CCOCC3)nc(N3CCOCC3)n2)c(C(F)F)n1	binding, competition with immobilised ligand	10 µM	remaining binding	70%
COc1cc(Nc2ncc(F)c(Nc3ccc4c(n3)NC(=O)C(C)(C)O4)n2)cc(OC)c1OC	binding, competition with immobilised ligand	10 µM	inhibition	100%
O=c1[nH]c2ccccc2n1C1CCN(Cc2ccc(-c3[nH]c4cc5ncnc5cc4nc3-c3ccccc3)cc2)CC1	cell-free assay	0.5 µM	remaining signal	106%
Cn1cncc1[C@](O)(COc1ccc(C#N)cc1-c1ccc(OC(F)(F)F)cc1)c1ccc(C#N)cc1	cell-free assay, competition with immobilised ligand	1 µM	remaining binding	90%
Cn1cc(-c2cccc(N3CCc4c(sc5c4CC(C)(C)C5)C3=O)c2CO)cc(Nc2ccncn2)c1=O	enzyme activity, inhibitor	1 µM	inhibition	-3%
C#Cc1n[nH]c2c(-c3cn([C@@H](C)c4ccccn4)c(=O)[nH]c3=O)cc(F)cc12	enzyme activity, inhibitor	0.1 µM	inhibition	-5.3%
CC(C)(C)c1cc(C=C(C#N)C#N)cc(Br)c1O	enzyme activity, inhibitor	0.5 µM	remaining activity	97.9%
COc1ncccc1-c1cnn2ccc(N3CCN(C(=O)OC(C)C)CC3)nc12	binding, competition with immobilised ligand	1 µM	remaining binding	100%
Cc1nn(C)cc1-c1nc2c(N3CCN(Cc4ccc(Cl)cc4)CC3)c(Cl)cnc2[nH]1	binding, competition with immobilised ligand	1 µM	remaining binding	100%
Cn1cc(-c2cc(F)cc(N3CCn4c(cc5c4CCCC5)C3=O)c2CO)cc(Nc2ccc(N3CCN(C4COC4)CC3)cn2)c1=O	enzyme activity, inhibitor	0.1 µM	inhibition	14%
